# Screening data as filed in PubChem BioAssay.
# Rtt109 HAT inh: inhibitors of Candida albicans Rtt109/Vps75 histone acetyltransferase. Q5AAJ8. purified Rtt109/Vps75, ThioGlo CoA-SH fluorescence, 4 h. inhibition, % at 34.9 µM. 0.16% of 330,000 active. AID 540336;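 active = inhibition of at least 50% in every replicate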
# S100A4 inh HTS: inhibitors of human S100A4 binding to myosin IIA peptide. inhibition, % at 10.7 µM. S100A4/TAMRA-MyoIIA peptide fluorescence polarization. 0.14% of 360,000 active. P26447;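 active = mean inhibition of at least 70% across replicates, with every replicate also reaching that level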
# Target sequence (P26447 whole entry, looked up): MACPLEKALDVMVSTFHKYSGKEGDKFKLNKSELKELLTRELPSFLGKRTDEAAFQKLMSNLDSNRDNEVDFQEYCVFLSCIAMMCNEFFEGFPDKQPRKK
#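 assay system = human S100A4 monomer with TAMRA-labelled myosin IIA peptide | also added = labelled myosin peptide probe, 5 nM | incubation = 5 min between mix addition and reading | control set = DMSO and TFP controls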
# miR-122 sensor: blocks miR-122 activity in Huh7 sensor cells; Huh7 miR-122 Renilla luciferase sensor, 48 h; neutral wells = 0, positive control = 100; activation (reporter increase), % at 12.5 µM; 0.3% of 340,000 active;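 active = mean replicate activation score at least 90 and every replicate individually at or above 90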;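 also: higher luciferase means less miR-122 activity so hits act as miR-122 inhibitors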
# ERAP1 HTS inh: inhibitors of human ERAP1 aminopeptidase | inhibition, % at 10.7 µM | AID 652197 | 0.15% of 340,000 active | recombinant ERAP1, Leu-AMC fluorescence, 60 min;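 active = mean replicate inhibition of at least 30%, or all replicates individually reaching that 30% level; inactive = mean below 30% and not every replicate reaching it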;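 also: 0% = neutral control wells and 100% = L-leucinethiol positive control wells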
# MLL AF4-AF9 inh: MLL-AF4/AF9 protein interaction inhibition; P42568; AlphaScreen, biotin-AF4 peptide binding to FLAG-AF9; inhibition, % at 10 µM; 0.47% of 350,000 active; AID 651704;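 active = every replicate reaching a set inhibition limit, whatever the replicate mean, cut at about 25% in these data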;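 also: 0% = plate neutral control median and 100% = total signal loss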
# The depositor's hits bear a star; i = inactive; . = no result given; + = active, no number; [ ] = remark or other dose. Rows were chosen to be rich in hits. Some 0.86% of all compounds tested hit in one or more screens of this group.
SMILES,Rtt109 HAT inh,S100A4 inh HTS,miR-122 sensor,ERAP1 HTS inh,MLL AF4-AF9 inh
Cc1ccc(OC(=O)N(C)C[C@@H]2OCc3ccccc3-c3c(n(C)c4ccccc34)C(=O)N([C@H](C)CO)C[C@@H]2C)cc1,.,0,.,-7,5
COC(=O)[C@H]1[C@H](CO)[C@H]2Cn3c(ccc(C4=CCCCC4)c3=O)[C@@H]1N2CCc1ccccc1,.,-3,4[16.7 µM],1,2
COc1cc(/C=N/NP(=S)(c2ccccc2)c2ccccc2)ccc1O,11,.,0,.,.
CC12CCC3C(CCC4(O)CC(O)CCC34C=O)C1(O)CCC2C1=CC(=O)OC1 (stereo not given),-1,-4,96*,-2,-1
O=C(O)c1cccc2c1NC(c1cccc([N+](=O)[O-])c1)C1CC(Sc3ccccc3[N+](=O)[O-])C(Cl)C21 (stereo not given),-7,-4,-5,0,27*
O=c1ccc2cc(O[C@@H]3O[C@@H](CO)[C@H](O)[C@@H](O)[C@@H]3O)c(O)cc2o1,i,0,3,+,-2
CCCN1[C@@H]2Cn3c(cccc3=O)[C@H]1[C@@H](C(=O)N(C)C)[C@@H]2CO,.,4,.,-3,-2
CSc1ncc(/C=C2/C(=O)NC(=O)N(c3ccc(Cl)cc3)C2=O)cn1,64*,1,-3,-1,-1
COC(=O)[C@H]1[C@H](CO)[C@H]2Cn3c(ccc(C4=CCCCC4)c3=O)[C@@H]1N2Cc1ccccn1,.,9,0[16.7 µM],3,0
O=c1[nH]sc2cc(F)ccc12,-11,-1,.,31*,-13
N=C1c2ccccc2CN1CC(=O)c1ccccc1,-5,-3,.,-2,1
COC(=O)[C@]1(C)C[C@H]1[C@H](NP(=O)(c1ccccc1)c1ccccc1)c1ccccc1,5,84*,5,3,-2
O=C(NCC1=C(c2ccc3ccccc3c2)C[C@@H]2CC[C@H]1N2Cc1ccco1)c1ccncc1,.,-9,-5,1,10
O=[N+]([O-])c1ccc(N2CCCCCC2)c2ncccc12,0,-6,-23,0,27*
O=C(Cc1ccccn1)N1CCCCN2[C@@H](CO)[C@@H](c3ccc(-c4ccccc4)cc3)[C@@H]2C1,.,4,1[16.7 µM],0,-2
c1cnc(N2CCNCC2)nc1,13,0,-1,1,-2
COc1ccc(OC(=O)N(C)C[C@H]2OCc3ccccc3-c3c(n(C)c4ccccc34)C(=O)N([C@H](C)CO)C[C@@H]2C)cc1,.,5,.,-1,4
N=C1c2ccccc2CN1NC(=O)c1ccccc1,51*,-6,.,-4,-1
c1ccc(CCCN2CCN(CCOC(c3ccccc3)c3ccccc3)CC2)cc1,-8,3,-4,0,25
COC(=O)[C@@H]1[C@@H](CO)[C@@H]2Cn3c(cccc3=O)[C@H]1N2C(=O)C1CCC1,.,-4,1[16.7 µM],0,-2
Fc1ccc(C(OCCN2CCN(CCCc3ccccc3)CC2)c2ccc(F)cc2)cc1,5,0,8,-10,29*
CC[N+](C)(CC)CCCCOc1ccc2c(c1)C(=O)c1cc(OCCCC[N+](C)(CC)CC)ccc1-2,1,5,-4,68*,1
C/C=C/c1ccc(C2[C@@H]3CN(Cc4cocn4)C[C@H]2N3)cc1 (stereo not given in full),.,2,.,-2,29*
CN(c1ccc(O)cc1)c1ccc([N+](=O)[O-])c2nonc12,.,-7,-6,9,27*
c1ccc(Cc2cnc(N3CCNCC3)nc2)cc1,.,-4,.,64*,.
SMILES,Rtt109 HAT inh,S100A4 inh HTS,miR-122 sensor,ERAP1 HTS inh,MLL AF4-AF9 inh
COc1cc2c(cc1OC)-c1c(OC)c(OC)cc3c1[C@H](C2)[N+](C)(C)CC3,-3,1,-5,79*,-6
Oc1ccc(/C=N/NP(=S)(c2ccccc2)c2ccccc2)cc1,5,.,96*,.,.
C/C=C/c1ccc(C2[C@@H]3CN(Cc4nccs4)C[C@H]2N3)cc1 (stereo not given in full),.,15,.,0,12
O=C1CNC[C@@H]2[C@H](c3ccc(Br)cc3)[C@H](CO)N12,.,3,.,-6,-6
COC(=O)[C@@H]1[C@@H](CO)[C@@H]2Cn3c(ccc(C4=CCCCC4)c3=O)[C@H]1N2CC1CCCCC1,.,0,.,5,8
O=C(NCC1=C(c2ccc3ccccc3c2)C[C@@H]2CC[C@H]1N2Cc1ccco1)c1ccc([N+](=O)[O-])cc1,.,-5,-4,7,28*
